Test results published in ChEMBL document CHEMBL1148485, “Synthesis and biological evaluation of new selective cytotoxic cyclolignans derived from podophyllotoxin” (J Med Chem, 2004).

The compounds below were run on HeLa (assay: Tested for effect of compound on G0/G1 cell cycle phase and apoptosis in HeLa cells at a dose of 10E-6 for 72 hr). Conditions: not given.
Assay type: functional, Homo sapiens
Summary of the method: (§1)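 HeLa cells were grown in DMEM with 10% heat-inactivated FCS and 2 mM L-glutamine at 37 °C in 5% CO2. They were exposed to 10^-6 to 10^-8 M for 24, 48 or 72 h. Then (3-5)×10^5 cells were fixed overnight in 70% ethanol at 4 °C, PBS-washed, and given 1 mg/mL RNase A plus 20 µg/mL propidium iodide for 1 h at room temperature. DNA content was read by flow cytometry. Sub-G1 (hypodiploid) % counted as apoptotic. Untreated controls were run in parallel. Representative of three independent experiments.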

SMILES | Activity [%]
COC(=O)[C@@H]1C(/C=N/c2ccc(OC)cc2)=Cc2cc3c(cc2C1c1cc(OC)c(OC)c(OC)c1)OCO3 (stereo not given in full) | 19.4

What follows are compounds tested on HeLa (assay: Tested for effect of compound on Sub-G1 cell cycle phase and apoptosis in HeLa cells at a dose of 10E-8 for 24 hr). Conditions: not given.
Assay type: functional, Homo sapiens
Summary of the method: (§2)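 HeLa cells grown in DMEM with 10% heat-inactivated FCS, 2 mM L-glutamine, penicillin and gentamicin at 37 °C, 5% CO2. Exposed to compound at 10^-6 to 10^-8 M for 24, 48 or 72 h, untreated controls run in parallel. (3-5) × 10^5 cells fixed overnight in 70% ethanol at 4 °C, then RNase A plus propidium iodide. Phase fractions measured by flow cytometry, with sub-G1 (hypodiploid) cells counted as apoptotic. Three independent experiments.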

SMILES | Activity [%]
COC(=O)[C@@H]1C(/C=N/c2ccc(OC)cc2)=Cc2cc3c(cc2C1c1cc(OC)c(OC)c(OC)c1)OCO3 (stereo not given in full) | 1.4

What follows are compounds tested on HeLa (assay: Tested for effect of compound on S cell cycle phase and apoptosis in HeLa cells at a dose of 10E-7 for 48 hr). Conditions: not given.
Assay type: functional, Homo sapiens
Summary of the method: as §2

SMILES | Activity [%]
COC(=O)[C@@H]1C(/C=N/c2ccc(OC)cc2)=Cc2cc3c(cc2C1c1cc(OC)c(OC)c(OC)c1)OCO3 (stereo not given in full) | 6.2

Each compound was assayed on HeLa (assay: Tested for effect of compound on G2/M cell cycle phase and apoptosis in HeLa cells at a dose of 10E-6 for 24 hr). Conditions: not given.
Assay type: functional, Homo sapiens
Summary of the method: as §1

SMILES | Activity [%]
COC(=O)[C@@H]1C(/C=N/c2ccc(OC)cc2)=Cc2cc3c(cc2C1c1cc(OC)c(OC)c(OC)c1)OCO3 (stereo not given in full) | 90.8

What follows are compounds tested on HeLa (assay: Tested for effect of compound on G0/G1 cell cycle phase and apoptosis in HeLa cells at a dose of 10E-8 for 24 hr). Conditions: not given.
Assay type: functional, Homo sapiens
Summary of the method: as §1

SMILES | Activity [%]
COC(=O)[C@@H]1C(/C=N/c2ccc(OC)cc2)=Cc2cc3c(cc2C1c1cc(OC)c(OC)c(OC)c1)OCO3 (stereo not given in full) | 55.1

These compounds were tested on HeLa (assay: Tested for effect of compound on G2/M cell cycle phase and apoptosis in HeLa cells at a dose of 10E-8 for 24 hr). Conditions: not given.
Assay type: functional, Homo sapiens
Summary of the method: as §2

SMILES | Activity [%]
COC(=O)[C@@H]1C(/C=N/c2ccc(OC)cc2)=Cc2cc3c(cc2C1c1cc(OC)c(OC)c(OC)c1)OCO3 (stereo not given in full) | 28.2

What follows are compounds tested on HeLa (assay: Tested for effect of compound on S cell cycle phase and apoptosis in HeLa cells at a dose of 10E-8 for 48 hr). Conditions: not given.
Assay type: functional, Homo sapiens
Summary of the method: as §2

SMILES | Activity [%]
COC(=O)[C@@H]1C(/C=N/c2ccc(OC)cc2)=Cc2cc3c(cc2C1c1cc(OC)c(OC)c(OC)c1)OCO3 (stereo not given in full) | 15.1

These compounds were tested on HT-29 (assay: In vitro cytotoxicity against HT-29 (human colon carcinoma) cell line.). Conditions: Homo sapiens, HT-29.
Assay type: functional, cell-based

SMILES | IC50 [nM]
COC(=O)[C@@H]1C(/C=N/c2ccc(OC)cc2)=Cc2cc3c(cc2C1c1cc(OC)c(OC)c(OC)c1)OCO3 (stereo not given in full) | 9.4

Each compound was assayed on HeLa (assay: Tested for effect of compound on G0/G1 cell cycle phase and apoptosis in HeLa cells at a dose of 10E-7 for 48 hr). Conditions: not given.
Assay type: functional, Homo sapiens
Summary of the method: as §1

SMILES | Activity [%]
COC(=O)[C@@H]1C(/C=N/c2ccc(OC)cc2)=Cc2cc3c(cc2C1c1cc(OC)c(OC)c(OC)c1)OCO3 (stereo not given in full) | 7.7

What follows are compounds tested on HeLa (assay: Tested for effect of compound on S cell cycle phase and apoptosis in HeLa cells at a dose of 10E-6 for 48 hr). Conditions: not given.
Assay type: functional, Homo sapiens
Summary of the method: as §2

SMILES | Activity [%]
COC(=O)[C@@H]1C(/C=N/c2ccc(OC)cc2)=Cc2cc3c(cc2C1c1cc(OC)c(OC)c(OC)c1)OCO3 (stereo not given in full) | 6

The compounds below were run on HeLa (assay: Tested for effect of compound on S cell cycle phase and apoptosis in HeLa cells at a dose of 10E-7 for 24 hr). Conditions: not given.
Assay type: functional, Homo sapiens
Summary of the method: as §2

SMILES | Activity [%]
COC(=O)[C@@H]1C(/C=N/c2ccc(OC)cc2)=Cc2cc3c(cc2C1c1cc(OC)c(OC)c(OC)c1)OCO3 (stereo not given in full) | 18.8

Each compound was assayed on HeLa (assay: Tested for effect of compound on G2/M cell cycle phase and apoptosis in HeLa cells at a dose of 10E-8 for 48 hr). Conditions: not given.
Assay type: functional, Homo sapiens
Summary of the method: as §2

SMILES | Activity [%]
COC(=O)[C@@H]1C(/C=N/c2ccc(OC)cc2)=Cc2cc3c(cc2C1c1cc(OC)c(OC)c(OC)c1)OCO3 (stereo not given in full) | 25.5

What follows are compounds tested on HeLa (assay: Tested for effect of compound on Sub-G1 cell cycle phase and apoptosis in HeLa cells at a dose of 10E-6 for 24 hr). Conditions: not given.
Assay type: functional, Homo sapiens
Summary of the method: as §2

SMILES | Activity [%]
COC(=O)[C@@H]1C(/C=N/c2ccc(OC)cc2)=Cc2cc3c(cc2C1c1cc(OC)c(OC)c(OC)c1)OCO3 (stereo not given in full) | 1.9

The compounds below were run on HeLa (assay: Tested for effect of compound on G0/G1 cell cycle phase and apoptosis in HeLa cells at a dose of 10E-8 for 48 hr). Conditions: not given.
Assay type: functional, Homo sapiens
Summary of the method: as §1

SMILES | Activity [%]
COC(=O)[C@@H]1C(/C=N/c2ccc(OC)cc2)=Cc2cc3c(cc2C1c1cc(OC)c(OC)c(OC)c1)OCO3 (stereo not given in full) | 57.5

These compounds were tested on HeLa (assay: Tested for effect of compound on Sub-G1 cell cycle phase and apoptosis in HeLa cells at a dose of 10E-7 for 48 hr). Conditions: not given.
Assay type: functional, Homo sapiens
Summary of the method: as §2

SMILES | Activity [%]
COC(=O)[C@@H]1C(/C=N/c2ccc(OC)cc2)=Cc2cc3c(cc2C1c1cc(OC)c(OC)c(OC)c1)OCO3 (stereo not given in full) | 5.2

The compounds below were run on HeLa (assay: Tested for effect of compound on G0/G1 cell cycle phase and apoptosis in HeLa cells at a dose of 10E-7 for 72 hr). Conditions: not given.
Assay type: functional, Homo sapiens
Summary of the method: as §1

SMILES | Activity [%]
COC(=O)[C@@H]1C(/C=N/c2ccc(OC)cc2)=Cc2cc3c(cc2C1c1cc(OC)c(OC)c(OC)c1)OCO3 (stereo not given in full) | 35.1

These compounds were tested on HeLa (assay: Tested for effect of compound on S cell cycle phase and apoptosis in HeLa cells at a dose of 10E-6 for 24 hr). Conditions: not given.
Assay type: functional, Homo sapiens
Summary of the method: as §2

SMILES | Activity [%]
COC(=O)[C@@H]1C(/C=N/c2ccc(OC)cc2)=Cc2cc3c(cc2C1c1cc(OC)c(OC)c(OC)c1)OCO3 (stereo not given in full) | 5.3

These compounds were tested on HeLa (assay: Tested for effect of compound on G2/M cell cycle phase and apoptosis in HeLa cells at a dose of 10E-6 for 72 hr). Conditions: not given.
Assay type: functional, Homo sapiens
Summary of the method: as §2

SMILES | Activity [%]
COC(=O)[C@@H]1C(/C=N/c2ccc(OC)cc2)=Cc2cc3c(cc2C1c1cc(OC)c(OC)c(OC)c1)OCO3 (stereo not given in full) | 10.4

Each compound was assayed on HeLa (assay: Tested for effect of compound on Sub-G1 cell cycle phase and apoptosis in HeLa cells at a dose of 10E-7 for 24 hr). Conditions: not given.
Assay type: functional, Homo sapiens
Summary of the method: as §2

SMILES | Activity [%]
COC(=O)[C@@H]1C(/C=N/c2ccc(OC)cc2)=Cc2cc3c(cc2C1c1cc(OC)c(OC)c(OC)c1)OCO3 (stereo not given in full) | 1.6

What follows are compounds tested on HeLa (assay: Tested for effect of compound on G2/M cell cycle phase and apoptosis in HeLa cells at a dose of 10E-7 for 24 hr). Conditions: not given.
Assay type: functional, Homo sapiens
Summary of the method: as §2

SMILES | Activity [%]
COC(=O)[C@@H]1C(/C=N/c2ccc(OC)cc2)=Cc2cc3c(cc2C1c1cc(OC)c(OC)c(OC)c1)OCO3 (stereo not given in full) | 46.1
